Hits are enriched below; roughly 2.3% of the tested compounds scored in any of these assays.
EBV gp42 inh – blocks Epstein-Barr virus glycoprotein 42 binding; Fluorescence polarization binding assay, mP read-out; inhibition, % (tested at 21.74 µM); actives 0.42% (n = 220,000); AID 1085; in the data active means inhibition above about 50%
GPR7 antagonist – antagonists of human GPR7 (neuropeptides B/W receptor 1) | P48145 | GPR7-expressing cells, fluorescence antagonist assay | inhibition, % at 4.4 µM | actives 1.1% (n = 290,000); in the data active means inhibition above about 16%, passing the limit was not always enough;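 further: cells stimulated with the agonist NPW; 0% = agonist with vehicle and 100% = vehicle without agonist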
Target sequence (P48145 whole entry, looked up): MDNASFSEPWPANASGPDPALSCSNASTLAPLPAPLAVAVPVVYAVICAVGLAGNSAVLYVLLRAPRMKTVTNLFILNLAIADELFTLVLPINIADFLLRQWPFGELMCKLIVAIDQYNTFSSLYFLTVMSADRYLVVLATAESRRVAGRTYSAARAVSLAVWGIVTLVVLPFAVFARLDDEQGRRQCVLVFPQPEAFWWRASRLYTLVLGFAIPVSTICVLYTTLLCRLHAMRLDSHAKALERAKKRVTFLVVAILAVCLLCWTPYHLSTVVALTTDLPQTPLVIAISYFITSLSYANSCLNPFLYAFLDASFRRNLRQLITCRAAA
EBNA-1 inhibitor – blocks EBNA-1 binding to DNA. EBNA-1 DNA binding, fluorescence polarization. actives 0.34% (n = 300,000). AID 1950. inhibition, % at 14.8 µM; in the data active means inhibition above about 28%
HCV core dimer – HCV core protein dimerization inhibition | TR-FRET GST/Flag-core106 dimerization, 1536-well | inhibition, % at 5 µM | actives 0.33% (n = 300,000) | AID 1899;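 active means inhibition above the mean of all tested compounds plus 3 SD, set per screening campaign, cut at about 45% in these data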
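Assay system – GST-tagged and Flag-tagged HCV core protein residues 1-106 · Quantity – core106 proteins, GST 13.5 nM and Flag 17 nM · Benchmarks – unlabelled core106 and no-GST-core106 wells · Read-out basis – percent inhibition of core106 dimerization signal · Detection – time-resolved FRET, ex 340 nm, em 617 and 671 nm · Schedule – 4 h at 22.5 °C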
ZTA counter – counter-screen for EBNA-1 inhibitors: inhibitors of Epstein-Barr virus ZTA; P03206; ZTA-DNA binding, fluorescence polarization; inhibition, % at 11 µM; actives 0.15% (n = 320,000); in the data active means inhibition above about 33%
NS3 helicase inh – HCV NS3 helicase inhibition | NS3 helicase DNA unwinding, Cy5 molecular beacon fluorescence | inhibition, % at 10.9 µM | actives 0.56% (n = 290,000);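 active means inhibition above the mean of all tested compounds plus 3 SD, set per campaign, cut at about 35% in these data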;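 further: 0% = DMSO wells and 100% = thioflavine S control wells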
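test system = hepatitis C virus NS3 helicase domain fragment enzyme | reagent = annealed dual-labelled DNA beacon duplex, ATP-started | times = 1 h at 25 °C | detection = Cy5 fluorescence, 0 and 60 min reads | read-out basis = percent inhibition from t60/t0 fluorescence ratio | control set = DMSO and thioflavine S | replication = one well per compound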
GPR7 antag conf – confirmation of human GPR7 antagonists; shares compounds with GPR7 antagonist; GPR7-expressing cells, calcium fluorescence antagonist mode; inhibition, % at 4.4 µM; actives 52% (n = 2,400); AID 1952; in the data active means inhibition above about 24%;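 further: stimulated with the GPR7 agonist NPW; 0% = agonist plus vehicle and 100% = vehicle alone without agonist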
MCHR1 antagonist – counter-screen for GPR7 antagonists: antagonists of human MCHR1; shares compounds with GPR7 antagonist; MCHR1-expressing cells, fluorescence antagonist assay; inhibition, % at 4.4 µM; actives 62% (n = 2,400); AID 2148; in the data active means inhibition above about 22%;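 further: 0% = vehicle with agonist and 100% = vehicle without agonist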
The depositor's hits bear a star; . = not tested or not shown.

SMILES	EBV gp42 inh	GPR7 antagonist	EBNA-1 inhibitor	HCV core dimer	ZTA counter	NS3 helicase inh	GPR7 antag conf	MCHR1 antagonist
Cc1ccc(-n2cccn2)c(CN2CCC(CO)(CCc3ccccc3)CC2)c1	-3.8	21.1*	.	.	.	-3.8	32.0*	27.5*
COc1ccc(-c2cc(C(F)(F)F)n3nc(C(=O)Nc4c(C)n(C)n(-c5ccccc5)c4=O)c(Cl)c3n2)cc1	-5.9	-3.6	-10.7	13.9	1.8	-18.6	.	.
COCCNC(=O)Cn1c(=O)n(CCCCCC(=O)NCc2ccc3c(c2)OCO3)c(=O)c2sccc21	-11.5	29.4*	-1.2	0.3	2.9	2.7	-6.6	-3.5
COC(=O)[C@@H](NC(=O)c1ccc2c(c1)S(=O)(=O)c1ccccc1C2=O)C(C)C	.	21.6*	-16.6	-5.0	18.5	3.6	-3.2	5.6
COc1ccccc1C(=O)NCCC(=O)N1CCN(C(C)=O)CC1	.	.	-4.8	0.4	-5.3	.	.	.
CC(C)(C)n1nc2c(c1NC(=O)c1c(F)cccc1F)CS(=O)(=O)C2	.	43.2*	-3.7	-13.4	-4.4	-0.5	28.5*	21.8*
O=C1CCC(C(=O)N(Cc2cccs2)C2(C(=O)NC3CCCCC3)CCCCC2)N1 (centres undefined)	-11.7	12.9	-4.2	1.8	-2.9	5.0	.	.
O=C(Nc1ccc(Br)cn1)C1CCCN1S(=O)(=O)c1ccccc1 (centres undefined)	11.3	2.7	-0.8	-2.6	0.7	-0.3	.	.
CCN(c1ccc(OC)cc1)S(=O)(=O)c1ccc(-c2cc(C)no2)s1	.	23.7*	-2.0	3.3	5.7	-13.9	8.9	56.4*
COc1ccc(CC(=O)O/N=C(\N)c2ccccn2)cc1OC	.	24.1*	.	.	.	17.9	-2.2	5.4
Cc1sc2nc(CSC(C)C(=O)N3CCOCC3)[nH]c(=O)c2c1C (centres undefined)	.	-6.7	-8.8	2.6	8.7	0.7	.	.
Cc1ccc([N+](=O)[O-])cc1NC(=O)Nc1cccc(F)c1	-16.1	39.6*	.	.	.	4.4	62.5*	64.7*
O=C(Nc1ccccc1)Nc1ccno1	-18.7	26.8*	0.6	0.6	0.4	1.9	6.5	5.6
COc1cc(NC(=O)c2ccc(N3CC4CC(C3)c3cccc(=O)n3C4)c(NC(=O)c3ccncc3)c2)cc(OC)c1OC (centres undefined)	.	-8.4	9.7	8.7	6.3	-2.7	.	.
O=C(/C=C/c1ccc(Cl)cc1)c1cccnc1	0.9	28.6*	-8.9	7.8	-6.8	-0.9	50.8*	78.3*
COc1cccc2cc(C(=O)Nc3ccccc3Cl)/c(=N/NS(=O)(=O)c3ccccc3)oc12	.	-8.1	1.8	0.6	-2.9	4.4	.	.
CSCCC(NC(=O)c1ccccc1C)C(=O)O (centres undefined)	1.3	-0.9	-1.2	1.1	0.8	-0.5	.	.
Clc1nssc1=Nc1ccc(Br)cc1	-36.6	-7.8	.	.	.	-1.6	.	.
COc1ccc(S(=O)(=O)N2CCC(C(=O)NCc3ccco3)CC2)cc1	-27.0	80.3*	7.7	-1.1	-6.5	8.0	24.3*	2.3
C=CCC1(CC=C)CCCN1C(=O)c1cc(COc2cncc(Cl)c2)on1	.	38.2*	6.7	6.5	-3.2	-0.6	28.3*	51.6*
CCOc1cc(S(=O)(=O)N2CCCCC2)ccc1Cl	5.4	25.3*	7.4	2.5	-0.2	-9.1	-7.8	28.3*
CCOC(=O)c1cc2ccccc2n1CCN(CC)CC	-13.0	31.3*	10.2	0.1	14.8	1.8	6.1	6.5
CCCCCOc1ccc(Cn2ccnc2)cc1[N+](=O)[O-]	-17.4	21.1*	-0.8	-7.4	-21.4	-23.5	37.0*	48.2*
O=C(NC1(C(F)(F)F)NC(=O)N(c2ccc(F)cc2)C1=O)c1ccncc1 (centres undefined)	-8.9	-5.5	-2.4	-4.1	-8.2	19.0	.	.
O=C(Nc1cc([N+](=O)[O-])ccc1N1CCCC1)c1cccs1	.	-9.2	-13.4	-0.3	-20.2	-0.8	.	.
